Compound activity as filed in PubChem.
A1 apoptosis 2: blocks A1, raising caspase activity; MEF A1-2A-BIM cells, caspase-Glo luminescence, 3 h; percent of clofoctol response, DMSO zero; caspase activation, % (test concentration not listed); 24,000 tested, under 10 active; in the data active means caspase activation above about 5.9%
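Evaluation: Caspase-3/7 activity from luminescence increase | Assay system: A1-2A-BIM mouse embryonic fibroblasts | Quantity: 2500 MEF cells/well | Medium: RPMI-1640 plus 10% FBS | Detection: Caspase-Glo 3/7 luminescence, 1 h at room temperature | Dosing: 50 nL compound per well, pinned | Timing: Cells settled overnight, compound exposure 3 h at 37 °C, 5% CO2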
The depositor's hits bear a star. The full list was thinned out, with hits kept by preference.

SMILES	A1 apoptosis 2
CC(C)=CCC[C@H](C)C/C=N/NC(=O)CCCCCCC(=O)Nc1ccccc1O	-2
COc1ccc([Si](C)(C)[C@@H]2[C@@H](CCO)O[C@]3(C(=O)N4c5c(cc(OC)cc53)C(C)=CC4(C)C)[C@H]2C)cc1	27*
CCOc1cccc(/C=N/NC(=O)c2ccc(C(=O)NO)cc2)c1OCC	0
O=C(NO)c1ccc(C(=O)N/N=C/c2cccnc2Br)cc1	0
CCOc1ncnc2ccc(Br)cc12	1
O=C(NCc1ccccc1)C1=C[C@@H](c2cccs2)C[C@@H](OCc2ccc(CO)cc2)O1	1
OCc1ccc(-c2ccncc2)cc1	1
O=C(CCCCCC(=O)N/N=C/c1ccc([N+](=O)[O-])c(O)c1)NO	0
CC(C)(C)OC(=O)NCCOCCOCCNc1ncnc2ccccc12	-1
C=CCN1C(=O)[C@@]2(O[C@@H](CCO)[C@H]([Si](C)(C)c3ccc(OC)cc3)[C@H]2C)c2cc(I)ccc21	-2
COc1ccc([Si](C)(C)[C@@H]2[C@@H](CCn3cc(CCO)nn3)O[C@]3(C(=O)N(c4ccccc4)c4ccccc43)[C@H]2C)cc1	12*
COc1ccc([Si](C)(C)[C@@H]2[C@@H](CCn3cc(CCO)nn3)O[C@]3(C(=O)N(C)c4ccccc43)[C@H]2C)cc1	1
Cc1noc(C)c1NC(=O)N(C)C[C@@H]1OCCCC[C@@H](C)Oc2ccc(NC(=O)Cc3ccccc3)cc2C(=O)N([C@@H](C)CO)C[C@@H]1C	0
